Active and inactive are the calls of the source.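 How the source made its calls, unless noted: active means GFP response above 150% of the DMSO level; inconclusive means fewer than 70 events counted for a yeast strain; inactive means the rest.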
How the values were obtained:
[1] = hit retest on RPL19A-GFP reporter strain – cell-based, S. cerevisiae, flow cytometry, cherry picks, mother/daughter gates, confirmation (AID 2270;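 active means GFP response below 50% of the DMSO control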); conditions: 3 h, at 10 µM, stronger effect = lower value, 100 = same GFP as DMSO wells
[2] = yeast TOR pathway reporter LAP4-GFP change – cell-based, cherry picks, flow cytometry, mother/daughter gates, confirmation (AID 2271;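 active means GFP response above 150% of the DMSO control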;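 further: ratio of sample to DMSO plate mean so 100% equals DMSO level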); conditions: S. cerevisiae LAP4-GFP strain, 3 h, at 10 µM, stronger effect = higher value, 100 means same as DMSO control
Outline: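 Material: Alexa Fluor 633-labelled Saccharomyces cerevisiae GFP-fusion strain, single-plex | Amount: Yeast cells seeded at OD600 of 0.2 | Buffer or medium: SC growth medium | Schedule: 3 h exposure, 30 °C | Measured by: HT flow cytometry, GFP fluorescence channel | Evaluation: % GFP response vs DMSO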

[3] = TOR pathway reporter MEP2-GFP, retest of hits – S. cerevisiae, flow cytometry GFP, cherry picks, confirmation (AID 2272;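 active means GFP response above 150% of the DMSO control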;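 further: ratio of well signal to plate DMSO mean so 100% equals DMSO level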); conditions: S. cerevisiae MEP2-GFP strain, 3 h, at 10 µM, stronger effect = higher value
[4] = yeast AGP1-GFP fluorescence change, single-dose – cell-based, flow cytometry, S. cerevisiae, cherry picks, confirmation (AID 2273);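 further: median GFP channel fluorescence over the whole cell population gate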; conditions: S. cerevisiae AGP1-GFP strain, 3 h, at 10 µM
[5] = TOR pathway CIT2 reporter hit retest – S. cerevisiae, GFP fusion, cherry picks, mother/daughter gates, confirmation (AID 2274); conditions: S. cerevisiae CIT2-GFP strain, flow cytometry, 3 h, at 10 µM, stronger effect = higher value
[6] = measured here: daughter cell gate
[7] = measured here: mother cell gate
[8] = measured here: daughter cell gate response
[9] = measured here: mother cell gate response

Row | Compound | GFP response vs DMSO [1] | GFP response vs DMSO [1, 6] | GFP response vs DMSO [1, 7] | GFP response relative to DMSO [2] | GFP response relative to DMSO [2, 8] | GFP response relative to DMSO [2, 9] | GFP response vs DMSO [3] | GFP response, % of DMSO [4] | GFP response, % of DMSO [5] | GFP response, % of DMSO [5, 6] | GFP response, % of DMSO [5, 7]
1 | Cc1ccc2[nH]c3c(=O)n(CC(=O)N4CCN(C)CC4)ncc3c2c1 | 95% (inactive) | 93.4% | 96.2% | 95.4% (inactive) | 96% | 96.1% | 98.3% (inactive) | 99.3% (inactive) | 101% (inactive) | 103% | 101%
2 | O=[N+]([O-])c1ccc(Sc2ccc(Cl)c(Cl)c2)nc1 | 97.1% (inactive) | 96.1% | 96.9% | 98.9% (inactive) | 102% | 100% | 103% (inactive) | 101% (inactive) | 98.6% (inactive) | 99.3% | 99.3%
3 | Cc1ccc(C(=O)Sc2cccccc2=O)cc1 | 101% (inactive) | 99.4% | 99% | 313% (active) | 281% | 315% | 132% (inactive) | 104% (inactive) | 90.9% (inactive) | 93.7% | 84.8%
4 | COc1ccc(CC2=C(O)c3ccccc3C(=O)C2=O)cc1 | 95.1% (inactive) | 91.3% | 96.1% | 129% (inactive) | 113% | 135% | 97.2% (inactive) | 97% (inactive) | 80.6% (inactive) | 81.6% | 80.4%
5 | CC(C)Cn1c(=O)c(C(=O)Nc2ccncc2)c(O)c2ccccc21 | 94.7% (inactive) | 101% | 85% | 160% (active) | 122% | 155% | 117% (inactive) | 88.7% (inactive) | 97.8% (inactive) | 99.7% | 90.2%
6 | O=[N+]([O-])c1ccccc1OCCOc1ccccc1[N+](=O)[O-] | 103% (inactive) | 101% | 100% | 106% (inactive) | 101% | 101% | 102% (inactive) | 106% (inactive) | 105% (inactive) | 103% | 98.5%
7 | Cc1cccc(C(=O)NNC(=S)NC(=O)c2ccccc2)c1 | 107% (inactive) | 110% | 105% | 122% (inactive) | 117% | 128% | 109% (inactive) | 102% (inactive) | 105% (inactive) | 116% | 99.7%
8 | CCNC(=O)c1ccccc1-c1nc(-c2ccccc2Cl)no1 | 95.6% (inactive) | 94.7% | 95% | 104% (inactive) | 97.5% | 104% | 103% (inactive) | 98.6% (inactive) | 98.6% (inactive) | 99.3% | 97.1%
9 | Cc1ccc(/C=C/C(=O)c2ccccc(=O)c2O)c(C)c1 | 90.2% (inactive) | 112% | 93.5% | 152% (active) | 146% | 158% | 137% (inactive) | 84.3% (inactive) | 103% (inactive) | 99.2% | 96.8%
10 | O=C(OCCCOC(=O)c1ccc(Br)o1)c1ccc(Br)o1 | 98.2% (inactive) | 95.3% | 98% | 108% (inactive) | 108% | 109% | 103% (inactive) | 102% (inactive) | 97.2% (inactive) | 97.6% | 97.1%
11 | Cc1cccn2c(=O)c(/C=C(\C#N)C(=O)NC3CCS(=O)(=O)C3)c(N3CC(C)OC(C)C3)nc12 (stereo not drawn) | 97.8% (inactive) | 99.4% | 99.7% | 92.8% (inactive) | 96% | 92.9% | 100% (inactive) | 104% (inactive) | 99.7% (inactive) | 103% | 99.7%
12 | Cc1cccn2c(=O)c(/C=C(\C#N)C(=O)NCc3ccco3)c(N3CCCC(C)C3)nc12 (stereo not drawn) | 99.8% (inactive) | 99.1% | 99.5% | 96.1% (inactive) | 96.6% | 97.2% | 98.8% (inactive) | 101% (inactive) | 99.7% (inactive) | 100% | 99.7%
13 | N#C/C(=C\c1cccc(Oc2ccccc2)c1)C(=O)N1CCOCC1 | 97.8% (inactive) | 97.8% | 95.1% | 137% (inactive) | 128% | 141% | 98.8% (inactive) | 104% (inactive) | 90.9% (inactive) | 90.5% | 87.8%
14 | O=C(O)CCC(=O)Nc1ccc(S(=O)(=O)c2ccc(NC(=O)CCC(=O)O)cc2)cc1 | 98.5% (inactive) | 100% | 97.7% | 102% (inactive) | 97.5% | 102% | 106% (inactive) | 100% (inactive) | 98.6% (inactive) | 99.3% | 99.3%
15 | Cc1onc(-c2ccccc2)c1C(=O)NC(=S)NNC(=O)c1ccco1 | 101% (inactive) | 101% | 102% | 102% (inactive) | 104% | 103% | 102% (inactive) | 98.1% (inactive) | 104% (inactive) | 106% | 99.7%
16 | CCC(=O)Nc1cccc(C(=O)/C=C/c2ccccc2)c1 | 102% (inactive) | 102% | 101% | 105% (inactive) | 102% | 106% | 109% (inactive) | 97.3% (inactive) | 97.3% (inactive) | 95.6% | 95.6%
17 | Cc1cc(Cl)ccc1N=c1ssnc1Cl | 92.2% (inactive) | 94.2% | 86.5% | 133% (inactive) | 114% | 145% | 109% (inactive) | 97.3% (inactive) | 102% (inactive) | 103% | 101%

Row | Compound | GFP response vs DMSO [1] | GFP response vs DMSO [1, 6] | GFP response vs DMSO [1, 7] | GFP response relative to DMSO [2] | GFP response relative to DMSO [2, 8] | GFP response relative to DMSO [2, 9] | GFP response vs DMSO [3] | GFP response, % of DMSO [4] | GFP response, % of DMSO [5] | GFP response, % of DMSO [5, 6] | GFP response, % of DMSO [5, 7]
18 | CCc1nnc(NC(=O)c2ccc(S(=O)(=O)N(CC(C)C)CC(C)C)cc2)o1 | 101% (inactive) | 97.6% | 102% | 98.2% (inactive) | 97.5% | 97.3% | 101% (inactive) | 100% (inactive) | 102% (inactive) | 103% | 101%
19 | COc1ccccc1-c1noc(CCC(=O)Nc2cccc(C(F)(F)F)c2)n1 | 98.2% (inactive) | 97.9% | 98.5% | 102% (inactive) | 104% | 100% | 107% (inactive) | 102% (inactive) | 100% (inactive) | 101% | 94.4%
20 | COC(CNC(=O)c1ccc2c3c(onc13)-c1ccccc1C2=O)OC | 99.9% (inactive) | 103% | 95.8% | 188% (active) | 170% | 189% | 120% (inactive) | 86% (inactive) | 91.3% (inactive) | 98.1% | 83.7%
21 | CCc1ccc2c(c1)/C(=C/C(=O)c1cccs1)C(=O)N2 | 94.9% (inactive) | 94.7% | 87.7% | 178% (active) | 156% | 171% | 100% (inactive) | 104% (inactive) | 91.3% (inactive) | 91.5% | 84.8%
22 | O=C(Nc1ccccc1C(F)(F)F)c1cc(-c2ccc(O)cc2)on1 | 98.8% (inactive) | 97% | 99.2% | 108% (inactive) | 102% | 108% | 102% (inactive) | 94% (inactive) | 101% (inactive) | 98.3% | 98%
23 | Cc1cccn2c(=O)c(/C=C(\C#N)C(=O)NCc3ccco3)c(N3CCOCC3)nc12 | 100% (inactive) | 101% | 99.6% | 97% (inactive) | 97.5% | 96.2% | 99% (inactive) | 98% (inactive) | 100% (inactive) | 103% | 98.1%
24 | O=C(NNC1=NCCC1)c1cccc(Br)c1 | 98% (inactive) | 98.5% | 97.9% | 100% (inactive) | 97.9% | 99.5% | 99.5% (inactive) | 97.5% (inactive) | 96.4% (inactive) | 96.4% | 94.5%
25 | Cc1ccc(C(=O)Oc2oc(-c3ccco3)nc2C=Nc2ccc(Cl)cc2)cc1 | 102% (inactive) | 98.3% | 98.8% | 207% (active) | 168% | 205% | 110% (inactive) | 93.8% (inactive) | 106% (inactive) | 111% | 98%
26 | Cc1cccc2c1NC(=O)/C2=C\C(=O)c1cccs1 | 97.2% (inactive) | 91.1% | 89.1% | 164% (active) | 148% | 160% | 104% (inactive) | 107% (inactive) | 92.6% (inactive) | 99.7% | 83.7%
27 | CCOC(=O)C1CCCN(C(=O)c2ccc(-c3ccc([N+](=O)[O-])cc3)o2)C1 (stereo not drawn) | 99.8% (inactive) | 100% | 98.4% | 101% (inactive) | 101% | 101% | 103% (inactive) | 99.3% (inactive) | 100% (inactive) | 97.6% | 102%
28 | CCc1c(C)c2cc(Cl)c(O)c(CN(C)C)c2oc1=O | 95.1% (inactive) | 95.6% | 94.8% | 95.3% (inactive) | 99% | 93.4% | 106% (inactive) | 93.9% (inactive) | 95.8% (inactive) | 95.8% | 94.9%
29 | O=C(/C=C/c1ccc(F)cc1)NC(=S)NNC(=O)c1cnccn1 | 108% (inactive) | 89.8% | 105% | 313% (active) | 146% | 301% | 132% (inactive) | 83.4% (inactive) | 124% (inactive) | 101% | 113%
30 | CCCn1c(=O)c(C(=O)Nc2ccccc2)c(O)c2ccccc21 | 96.7% (inactive) | 96.4% | 95.6% | 100% (inactive) | 97.5% | 98.4% | 99.3% (inactive) | 96.6% (inactive) | 98.6% (inactive) | 95.8% | 97.1%
31 | COc1cc(/C=C2\C(=O)N(CCC#N)N=C2C)c(Br)cc1OC(C)C | 105% (inactive) | 103% | 102% | 165% (active) | 145% | 168% | 107% (inactive) | 100% (inactive) | 93.9% (inactive) | 94.8% | 90.2%
32 | COc1ccc(CCN2C(=O)c3cccc4cccc(c34)C2=O)cc1OC | 104% (inactive) | 100% | 104% | 95.7% (inactive) | 99.1% | 97.3% | 101% (inactive) | 105% (inactive) | 100% (inactive) | 101% | 96.8%
33 | CCc1nnc(NC(=O)c2ccc(S(=O)(=O)N3CCCC(C)C3)cc2)o1 (stereo not drawn) | 101% (inactive) | 99.1% | 98.5% | 98.2% (inactive) | 97.5% | 100% | 101% (inactive) | 105% (inactive) | 102% (inactive) | 105% | 99.3%

Source: PubChem BioAssay
